52 compounds from ChEMBL document CHEMBL1687916, “Non-nucleoside inhibitors of human adenosine kinase: synthesis, molecular modeling, and biological studies” (J Med Chem, 2011) can be followed below.

The term IC50 denotes the point on the concentration scale where inhibition reaches its midpoint. A word on the inhibition: it is the share of the control response that was lost under treatment.

One assay deals with Adenosine kinase (Homo sapiens, UniProt P55263). Kind of assay: Inhibition of human adenosine kinase.
The target in assay [1] is T1, Adenosine deaminase (Bos taurus) (UniProt P56658).
T1 sequence (whole entry): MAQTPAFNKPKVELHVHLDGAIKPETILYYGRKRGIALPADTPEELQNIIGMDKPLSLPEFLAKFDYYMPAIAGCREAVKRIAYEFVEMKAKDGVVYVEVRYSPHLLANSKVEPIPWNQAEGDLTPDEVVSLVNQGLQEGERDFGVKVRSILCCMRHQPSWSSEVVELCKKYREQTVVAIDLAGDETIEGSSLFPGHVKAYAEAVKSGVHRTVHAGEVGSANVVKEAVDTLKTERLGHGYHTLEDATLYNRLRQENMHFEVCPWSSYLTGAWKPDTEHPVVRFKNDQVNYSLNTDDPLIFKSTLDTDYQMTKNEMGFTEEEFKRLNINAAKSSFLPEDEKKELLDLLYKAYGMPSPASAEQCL
Kind of assay: Inhibition of bovine ADA at 100 uM by spectrophotometric analysis. Put shortly: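 Adenosine deaminase assayed at 30 C with 50 μM Ado, 50 mM potassium phosphate pH 7.2 and 0.3 nM enzyme. Deamination was followed as A262 change over 2 min. Compound tested at 100 μM, with DMSO at most 4% final and a substrate-free blank. Percent inhibition from two determinations in triplicate.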

The next assay has as its system NIH3T3. Kind of assay: Cytotoxicity against mouse 3T3 cells by phenyltetrazolium bromide assay. Type of assay: functional, cell-based. An outline of the steps:
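Murine 3T3 fibroblasts; proliferation measured by MTT assay, with IC50 reported. Each value is the mean of three determinations; Student's t test, p < 0.05.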

Where only a bound is given, the exact number is not on record here.

Adenosine kinase, sequence (P55263 whole entry): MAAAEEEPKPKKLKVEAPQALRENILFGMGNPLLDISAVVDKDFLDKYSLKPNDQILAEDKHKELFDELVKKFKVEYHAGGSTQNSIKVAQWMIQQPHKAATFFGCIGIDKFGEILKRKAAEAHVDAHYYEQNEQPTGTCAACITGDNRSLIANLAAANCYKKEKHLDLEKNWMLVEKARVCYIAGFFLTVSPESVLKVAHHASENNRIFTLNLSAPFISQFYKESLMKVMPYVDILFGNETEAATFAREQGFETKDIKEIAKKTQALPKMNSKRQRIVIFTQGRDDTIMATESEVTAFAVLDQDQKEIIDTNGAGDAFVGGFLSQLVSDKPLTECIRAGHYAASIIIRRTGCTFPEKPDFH

For `CCC1(c2ccc(COc3cccc(CCO)c3)cc2)Oc2ccccc2-n2cccc2C1=O` (racemic), on Adenosine kinase (read-out: IC50), the IC50 amounted to 8 µM.
In the case of `CCC1(c2ccc(CSc3c(Cl)cccc3Cl)cc2)Oc2ccccc2-n2cccc2C1=O` (single isomer, unassigned; (-)), the IC50 at Adenosine kinase (read-out: IC50) is 40 µM.
`CCN(CC)CCc1cccc(OCc2ccc(C3(CC)Oc4ccccc4-n4cccc4C3=O)cc2)c1` (racemic): on Adenosine kinase (read-out: IC50), the IC50 was 200 µM.
Same read-out and setting: with `O=C1c2cccn2-c2ccccc2OC1c1ccc(CSc2ccccc2Cl)cc1` (racemic) the figure was 4.4 µM; with `CCC1(c2ccc(C)cc2)Oc2ccccc2-n2cccc2C1=O` (racemic), 80 µM.
Consider `O=C1c2cccn2-c2ccccc2OC1c1ccc(CSc2ccccc2)cc1` (racemic), for which the IC50 on Adenosine kinase (read-out: IC50) amounted to 4 µM.
Turning to `CCC1(c2ccc(CSc3ccc(Cl)cc3Cl)cc2)Oc2ccccc2-n2cccc2C1=O` (racemic), the IC50 at Adenosine kinase (read-out: IC50) is 22.5 µM.
With `O=C1c2cccn2-c2ccccc2OC1c1ccc(CSc2cccc(C(F)(F)F)c2)cc1` (racemic), the IC50 at Adenosine kinase (read-out: IC50) was found to be 9 µM.
Consider `CCC1(c2ccc(CSc3ccccn3)cc2)Oc2ccccc2-n2cccc2C1=O` (racemic), for which the IC50 on Adenosine kinase (read-out: IC50) was 4.5 µM.
Consider `CN(C)c1ccc2n1-c1ccccc1SC(c1ccccc1)C2=O` (racemic), for which the IC50 on Adenosine kinase (read-out: IC50) was greater than 1000 µM.
Still for that read-out and setting: with `CCC1(c2ccc(CSc3ccc(C#C[Si](C)(C)C)cc3)cc2)Sc2ccccc2-n2cccc2C1=O` (racemic) the figure was 2 µM; with `CCC1(c2ccc(CSc3c(Cl)cccc3Cl)cc2)Oc2ccccc2-n2cccc2C1=O` (single isomer, unassigned; (+)), 7.5 µM; with `CCC1(c2ccc(CSc3ccc(I)cc3)cc2)Sc2ccccc2-n2cccc2C1=O` (racemic), 2.2 µM.
As for `CCC1(c2ccc(CSc3cccc(Cl)c3)cc2)Oc2ccccc2-n2cccc2C1=O` (racemic), at Adenosine kinase (read-out: IC50), the IC50 came to 3.5 µM.
Still for that read-out and setting: the same measure for `CCC1(c2ccc(CSc3cccc(OC(F)(F)F)c3)cc2)Oc2ccccc2-n2cccc2C1=O` (racemic): 3.2 µM; for `CCC1(c2ccc(CSc3ncccn3)cc2)Oc2ccccc2-n2cccc2C1=O` (racemic): 7 µM.
With `CCC1(c2ccc(CSc3ccc(F)cc3Cl)cc2)Oc2ccccc2-n2cccc2C1=O` (racemic), the IC50 on Adenosine kinase (read-out: IC50) was 2.5 µM.
On the same count and under the same terms, with `CCC1(c2ccc(CSc3cccc(OC)c3)cc2)Oc2ccccc2-n2cccc2C1=O` (racemic) the figure was 12.5 µM; with `CCC1(c2ccc(CSc3ncc[nH]3)cc2)Oc2ccccc2-n2cccc2C1=O` (racemic), 3.5 µM.
On to `CC(=O)OC1=C(c2ccccc2)Sc2ccccc2-n2cccc21`, for which, at Adenosine kinase, the IC50 result is “Not Active”.
Consider `CCC1(c2ccc(CSc3c(C)cccc3Cl)cc2)Oc2ccccc2-n2cccc2C1=O` (racemic), for which, on Adenosine kinase (read-out: IC50), the IC50 was 3 µM.
As to `C#Cc1ccc(SCc2ccc(C3(CC)Oc4ccccc4-n4cccc4C3=O)cc2)cc1` (racemic), the IC50 on Adenosine kinase (read-out: IC50) came out at 15 µM. In addition, in assay [1], the inhibition stood at 16%.
For `CCC1(c2ccc(CSc3ccc(F)cc3F)cc2)Oc2ccccc2-n2cccc2C1=O` (racemic), the IC50 on Adenosine kinase (read-out: IC50) worked out at 10 µM.
As to `CCC1(c2ccc(CSc3ccc([N+](=O)[O-])cc3)cc2)Oc2ccccc2-n2cccc2C1=O` (racemic), at Adenosine kinase (read-out: IC50), the IC50 came out at 6.2 µM.
Still for that read-out and setting: the same measure for `CCC1(c2ccc(COc3cccc(CCN4CCCC4)c3)cc2)Oc2ccccc2-n2cccc2C1=O` (racemic): 150 µM.
As for `CCC1(c2ccc(CSc3ccc(OC)cc3)cc2)Oc2ccccc2-n2cccc2C1=O` (racemic), on Adenosine kinase (read-out: IC50), the IC50 was found to be 14 µM.
`CCC1(c2ccc(CSc3cc(OC)ccc3OC)cc2)Oc2ccccc2-n2cccc2C1=O` (racemic): at Adenosine kinase (read-out: IC50), the IC50 turned out to be 35 µM.
Take `CCC1(c2ccccc2)Oc2ccccc2-n2cccc2C1=O` (racemic): the IC50 on Adenosine kinase (read-out: IC50) came out at 85 µM.
With `CCC1(c2ccc(CSc3c(F)c(F)cc(F)c3F)cc2)Oc2ccccc2-n2cccc2C1=O` (racemic), at Adenosine kinase (read-out: IC50), the IC50 turned out to be 8 µM.
As for `CCC1(c2ccc(CSc3ccc(I)cc3Cl)cc2)Oc2ccccc2-n2cccc2C1=O` (racemic), the IC50 on Adenosine kinase (read-out: IC50) worked out at 2 µM.
As for `CCC1(c2ccc(CSc3c(Cl)cccc3Cl)cc2)Oc2ccccc2-n2cccc2C1=O` (racemic), the half-maximal inhibitory concentration (IC50) at Adenosine kinase (read-out: IC50) came out at 20 µM.
Turning to `CCC1(c2ccc(COc3ccc(I)cc3Cl)cc2)Oc2ccccc2-n2cccc2C1=O` (racemic), the IC50 on Adenosine kinase (read-out: IC50) is 1.2 µM.
Turning to `O=C1c2cccn2-c2ccccc2SC1c1ccccc1` (racemic), the IC50 on Adenosine kinase (read-out: IC50) was found to be 130 µM.
In the case of `CCC1(c2ccc(CSc3ccc(Cl)c(Cl)c3)cc2)Oc2ccccc2-n2cccc2C1=O` (racemic), the IC50 at Adenosine kinase (read-out: IC50) was 10 µM.
In the case of `CCC1(c2ccc(CSc3ccc(C#C[Si](C)(C)C)cc3)cc2)Oc2ccccc2-n2cccc2C1=O` (racemic), the IC50 at Adenosine kinase (read-out: IC50) stood at 10 µM.
Turning to `CCC1(c2ccc(CSc3ccc(I)cc3)cc2)Oc2ccccc2-n2cccc2C1=O` (racemic), the IC50 on Adenosine kinase (read-out: IC50) was determined as 2.5 µM; in the assay with NIH3T3, 43.5 µM.
Consider `CCC1(c2ccc(CSc3cc(Cl)ccc3Cl)cc2)Oc2ccccc2-n2cccc2C1=O` (racemic), for which, at Adenosine kinase (read-out: IC50), the IC50 turned out to be 14 µM.
`CC(=O)OC1=C(c2ccccc2)Oc2ccccc2-n2cccc21`: the IC50 entry against Adenosine kinase was “Not Active”.
Turning to `CCC1(c2ccc(CSc3cccc(C)c3)cc2)Oc2ccccc2-n2cccc2C1=O` (racemic), the IC50 on Adenosine kinase (read-out: IC50) came to 21.4 µM.
As for `CCC1(c2ccc(CSc3ccccc3Cl)cc2)Sc2ccccc2-n2cccc2C1=O` (racemic), at Adenosine kinase (read-out: IC50), the IC50 was determined as 5 µM.
As to `CCC1(c2cccc(C)c2)Oc2ccccc2-n2cccc2C1=O` (racemic), at Adenosine kinase (read-out: IC50), the IC50 came to 150 µM.
Take `CCC1(c2ccc(CSc3ccc(F)c(Cl)c3)cc2)Oc2ccccc2-n2cccc2C1=O` (racemic): the IC50 at Adenosine kinase (read-out: IC50) worked out at 11 µM.
For `CCC1(c2ccc(CSc3cnccn3)cc2)Oc2ccccc2-n2cccc2C1=O` (racemic), the IC50 at Adenosine kinase (read-out: IC50) was determined as 7 µM.
Consider `CCC1(c2ccc(CSc3ccc(F)cc3)cc2)Oc2ccccc2-n2cccc2C1=O` (racemic), for which the IC50 at Adenosine kinase (read-out: IC50) was 1 µM. The inhibition in assay [1] was found to be 13%.
For the compound `CCC1(c2ccc(CSc3cccc(F)c3)cc2)Oc2ccccc2-n2cccc2C1=O` (racemic), on Adenosine kinase (read-out: IC50), the IC50 was determined as 4 µM.
As for `CCC1(c2ccc(CSc3ccccc3Cl)cc2)Oc2ccccc2-n2cccc2C1=O` (racemic), the IC50 on Adenosine kinase (read-out: IC50) amounted to 1 µM; in the assay on NIH3T3 it was 97.8 µM. Besides, in assay [1], the inhibition was 6.5%.
In the case of `CCC1(c2ccc(CSc3ccccc3F)cc2)Oc2ccccc2-n2cccc2C1=O` (racemic), on Adenosine kinase (read-out: IC50), the IC50 stood at 4.5 µM.
Regarding `CCC1(c2ccc(CSc3ccc(Br)cc3)cc2)Oc2ccccc2-n2cccc2C1=O` (racemic), the IC50 at Adenosine kinase (read-out: IC50) came to 2 µM; in the assay with NIH3T3, 47.6 µM.
Consider `CCC1(c2ccc(CSc3ccc(OC(F)(F)F)cc3)cc2)Oc2ccccc2-n2cccc2C1=O` (racemic), for which the IC50 on Adenosine kinase (read-out: IC50) came out at 6.7 µM.
With `CCC1(c2ccc(CSc3cccc(C(F)(F)F)c3)cc2)Oc2ccccc2-n2cccc2C1=O` (racemic), the half-maximal inhibitory concentration (IC50) came to 2.5 µM on Adenosine kinase (read-out: IC50) and 44.6 µM with NIH3T3. This compound also had an inhibition in assay [1] of 2.7%.
As to `CCC1(c2ccc(CSc3cccc(Cl)c3Cl)cc2)Oc2ccccc2-n2cccc2C1=O` (racemic), the IC50 on Adenosine kinase (read-out: IC50) came to 3 µM.
For `O=C1c2cccn2-c2ccccc2OC1c1ccccc1` (racemic), on Adenosine kinase (read-out: IC50), the IC50 was determined as 100 µM.
